Laboratory results published in ChEMBL document CHEMBL5329156, “Discovery and development of novel substituted monohydrazides as potent antifungal agents” (RSC Med Chem, 2023).
Converted amounts (≈) assume the structure as drawn.

What was measured:
[1] = tested on: Candida albicans; assay: Antifungal activity against Candida albicans ATCC 10231 assessed as fungal growth inhibition by double dilution method; format: functional
Outline: (§1)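 Broth microdilution after CLSI M27-A3/M38-A2 with minor changes. Single colony grown overnight in YPD at 35 °C, 200 rpm. Compound final range 0.06-31.3 µg/mL; incubated 48 h at 35 °C.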

[2] = tested on: Candida albicans; assay: Antifungal activity against Candida albicans ATCC 64124 assessed as fungal growth inhibition by double dilution method; format: functional
Outline: (§2)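 Broth microdilution after CLSI M27-A3/M38-A2 with minor modifications. A single colony was grown overnight in YPD at 35 °C with shaking at 200 rpm. Cells were mixed 1:1 with compound (final 0.06-31.3 µg/mL, from DMSO stocks) and incubated 48 h at 35 °C.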

[3] = tested on: Candida albicans; assay: Antifungal activity against itraconazole/fluconazole susceptible Candida albicans ATCC MYA-2876 assessed as fungal growth inhibition by double dilution method; format: functional; outline: as §2
[4] = tested on: Candida albicans; assay: Antifungal activity against itraconazole/fluconazole resistant Candida albicans ATCC 90819 assessed as fungal growth inhibition by double dilution method; format: functional; outline: as §2
[5] = tested on: Candida albicans; assay: Antifungal activity against itraconazole/fluconazole susceptible Candida albicans ATCC MYA-2310 assessed as fungal growth inhibition by double dilution method; format: functional; outline: as §2
[6] = tested on: Candida albicans; assay: Antifungal activity against itraconazole/fluconazole resistant Candida albicans ATCC MYA-1237 assessed as fungal growth inhibition by double dilution method; format: functional; outline: as §2
[7] = tested on: Candida albicans; assay: Antifungal activity against itraconazole/fluconazole resistant Candida albicans ATCC MYA-1003 assessed as fungal growth inhibition by double dilution method; format: functional; outline: as §2
[8] = tested on: Nakaseomyces glabratus; assay: Antifungal activity against Candida glabrata ATCC 2001 assessed as fungal growth inhibition by double dilution method; format: functional; outline: as §1
[9] = tested on: Pichia kudriavzevii; assay: Antifungal activity against Pichia kudriavzevii ATCC 6258 assessed as fungal growth inhibition by double dilution method; format: functional; outline: as §1
[10] = tested on: Nakaseomyces glabratus; assay: Antifungal activity against Candida glabrata ATCC 22019 assessed as fungal growth inhibition by double dilution method; format: functional; outline: as §1
[11] = tested on: [Candida] auris; assay: Antifungal activity against Candida auris AR Bank # 0384 assessed as fungal growth inhibition by double dilution method; format: functional; conditions: Candidozyma auris; outline: as §1
[12] = tested on: [Candida] auris; assay: Antifungal activity against Candida auris AR Bank # 0390 assessed as fungal growth inhibition by double dilution method; format: functional; conditions: Candidozyma auris; outline: as §1
[13] = tested on: Cryptococcus neoformans; assay: Antifungal activity against Cryptococcus neoformans ATCC MYA-895 assessed as fungal growth inhibition by double dilution method; format: functional; outline: as §1
[14] = tested on: Aspergillus terreus; assay: Antifungal activity against Aspergillus terreus ATCC MYA-3633 assessed as fungal growth inhibition by double dilution method; format: functional
[15] = tested on: Aspergillus fumigatus; assay: Antifungal activity against Aspergillus fumigatus NRRL 163 assessed as fungal growth inhibition by double dilution method; format: functional
[16] = tested on: Aspergillus flavus; assay: Antifungal activity against Aspergillus flavus ATCC MYA-3631 assessed as fungal growth inhibition by double dilution method; format: functional
[17] = tested on: Aspergillus nidulans; assay: Antifungal activity against Aspergillus nidulans ATCC 38163 assessed as fungal growth inhibition by double dilution method; format: functional
[18] = tested on: Aspergillus fumigatus; assay: Antifungal activity against Aspergillus fumigatus NRRL 5109 assessed as fungal growth inhibition by double dilution method; format: functional
[19] = tested on: Aspergillus fumigatus; assay: Antifungal activity against Aspergillus fumigatus NRRL 6113 assessed as fungal growth inhibition by double dilution method; format: functional
[20] = tested on: [Candida] auris; assay: Antifungal activity against Candida auris AR Bank # 381 assessed as fungal growth inhibition by double dilution method; format: functional; conditions: Candidozyma auris; outline: as §1
[21] = tested on: [Candida] auris; assay: Antifungal activity against Candida auris AR Bank # 382 assessed as fungal growth inhibition by double dilution method; format: functional; conditions: Candidozyma auris; outline: as §1
[22] = tested on: [Candida] auris; assay: Antifungal activity against Candida auris AR Bank # 383 assessed as fungal growth inhibition by double dilution method; format: functional; conditions: Candidozyma auris; outline: as §1
[23] = tested on: [Candida] auris; assay: Antifungal activity against Candida auris AR Bank # 384 assessed as fungal growth inhibition by double dilution method; format: functional; conditions: Candidozyma auris; outline: as §1
[24] = tested on: [Candida] auris; assay: Antifungal activity against Candida auris AR Bank # 385 assessed as fungal growth inhibition by double dilution method; format: functional; conditions: Candidozyma auris; outline: as §1
[25] = tested on: [Candida] auris; assay: Antifungal activity against Candida auris AR Bank # 386 assessed as fungal growth inhibition by double dilution method; format: functional; conditions: Candidozyma auris; outline: as §1
[26] = tested on: [Candida] auris; assay: Antifungal activity against Candida auris AR Bank # 387 assessed as fungal growth inhibition by double dilution method; format: functional; conditions: Candidozyma auris; outline: as §1
[27] = tested on: [Candida] auris; assay: Antifungal activity against Candida auris AR Bank # 388 assessed as fungal growth inhibition by double dilution method; format: functional; conditions: Candidozyma auris; outline: as §1
[28] = tested on: [Candida] auris; assay: Antifungal activity against Candida auris AR Bank # 389 assessed as fungal growth inhibition by double dilution method; format: functional; conditions: Candidozyma auris; outline: as §1
[29] = tested on: [Candida] auris; assay: Antifungal activity against Candida auris AR Bank # 390 assessed as fungal growth inhibition by double dilution method; format: functional; conditions: Candidozyma auris; outline: as §1
[30] = tested on: Candida duobushaemulonii; assay: Antifungal activity against Candida duobushaemulonii AR Bank # 391 assessed as fungal growth inhibition by double dilution method; format: functional; conditions: Candidozyma duobushaemuli; outline: as §1
[31] = tested on: Candida duobushaemulonii; assay: Antifungal activity against Candida duobushaemulonii AR Bank # 392 assessed as fungal growth inhibition by double dilution method; format: functional; conditions: Candidozyma duobushaemuli; outline: as §1
[32] = tested on: [Candida] haemuloni; assay: Antifungal activity against Candida haemulonii AR Bank # 393 assessed as fungal growth inhibition by double dilution method; format: functional; conditions: Candidozyma haemuli; outline: as §1
[33] = tested on: Candida duobushaemulonii; assay: Antifungal activity against Candida duobushaemulonii AR Bank # 394 assessed as fungal growth inhibition by double dilution method; format: functional; conditions: Candidozyma duobushaemuli; outline: as §1
[34] = tested on: [Candida] haemuloni; assay: Antifungal activity against Candida haemulonii AR Bank # 395 assessed as fungal growth inhibition by double dilution method; format: functional; conditions: Candidozyma haemuli; outline: as §1
[35] = tested on: Kodamaea ohmeri; assay: Antifungal activity against Kodamaea ohmeri AR Bank # 396 assessed as fungal growth inhibition by double dilution method; format: functional; outline: as §1
[36] = tested on: Pichia kudriavzevii; assay: Antifungal activity against Pichia kudriavzevii AR Bank # 397 assessed as fungal growth inhibition by double dilution method; format: functional; outline: as §1
[37] = tested on: Clavispora lusitaniae; assay: Antifungal activity against Clavispora lusitaniae AR Bank # 398 assessed as fungal growth inhibition by double dilution method; format: functional; outline: as §1
[38] = tested on: Saccharomyces cerevisiae; assay: Antifungal activity against Saccharomyces cerevisiae AR Bank # 399 assessed as fungal growth inhibition by double dilution method; format: functional; outline: as §1
[39] = tested on: Saccharomyces cerevisiae; assay: Antifungal activity against Saccharomyces cerevisiae AR Bank # 400 assessed as fungal growth inhibition by double dilution method; format: functional; outline: as §1
[40] = tested on: J774.A1; assay: Cytotoxicity against J774A.1 cells assessed as reduction in cell viability at 31.3 microg/ml; format: toxicity, cell-based; conditions: mouse, dose 31.3 µg/ml
Outline: (§3)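 Cells in DMEM with 10% FBS and 1% Pen/Strep, seeded at 10,000 cells/well and held overnight at 37 °C, 5% CO2. Compounds added at final 31.3-0.12 µg/mL (0.05% DMSO vehicle) for 24 h. Resazurin then added for 6 h; fluorescence read at ex 560/em 590. Triton X-100 1% as positive control; values normalized to vehicle. Run in quadruplicate.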

[41] = tested on: HEK293; assay: Cytotoxicity against human HEK-293 cells assessed as reduction in cell viability at 31.3 microg/ml; format: toxicity, cell-based; conditions: dose 31.3 µg/ml; outline: as §3
[42] = tested on: HepG2; assay: Cytotoxicity against human HepG2 cells assessed as reduction in cell viability upto 31.3 microg/ml; format: toxicity, cell-based; conditions: dose < 31.3 µg/ml; outline: as §3

Compound: O=C(NNc1cccc(Cl)c1)c1cnccn1
- MIC [1]: 0.24 µg/mL (≈ 0.965 µM)
- MIC [2]: 1.95 µg/mL (≈ 7.84 µM)
- MIC [3]: 1.95 µg/mL (≈ 7.84 µM)
- MIC [4]: 3.9 µg/mL (≈ 15.7 µM)
- MIC [5]: 7.8 µg/mL (≈ 31.4 µM)
- MIC [6]: 0.98 µg/mL (≈ 3.94 µM)
- MIC [7]: 0.98 µg/mL (≈ 3.94 µM)
- MIC [8]: 3.9 µg/mL (≈ 15.7 µM)
- MIC [9]: 0.24 µg/mL (≈ 0.965 µM)
- MIC [10]: 1.95 µg/mL (≈ 7.84 µM)
- MIC [11]: 1.95 µg/mL (≈ 7.84 µM)
- MIC [12]: 0.98 µg/mL (≈ 3.94 µM)
- MIC [13]: 0.24 µg/mL (≈ 0.965 µM)
- MIC [14]: 0.98 µg/mL (≈ 3.94 µM)
- MIC [15]: > 31.3 µg/mL
- MIC [16]: > 31.3 µg/mL
- MIC [17]: 0.98 µg/mL (≈ 3.94 µM)
- MIC [18]: > 31.3 µg/mL
- MIC [19]: > 31.3 µg/mL
- MIC [20]: 0.49 µg/mL (≈ 1.97 µM)
- MIC [21]: 0.12 µg/mL (≈ 0.483 µM)
- MIC [22]: 0.24 µg/mL (≈ 0.965 µM)
- MIC [23]: 0.98 µg/mL (≈ 3.94 µM)
- MIC [24]: 0.24 µg/mL (≈ 0.965 µM)
- MIC [25]: ≤ 0.06 µg/mL
- MIC [26]: 0.24 µg/mL (≈ 0.965 µM)
- MIC [27]: 0.24 µg/mL (≈ 0.965 µM)
- MIC [28]: 0.24 µg/mL (≈ 0.965 µM)
- MIC [29]: 0.49 µg/mL (≈ 1.97 µM)
- MIC [30]: 0.24 µg/mL (≈ 0.965 µM)
- MIC [31]: 0.12 µg/mL (≈ 0.483 µM)
- MIC [32]: 0.24 µg/mL (≈ 0.965 µM)
- MIC [33]: 0.12 µg/mL (≈ 0.483 µM)
- MIC [34]: 0.24 µg/mL (≈ 0.965 µM)
- MIC [35]: 0.12 µg/mL (≈ 0.483 µM)
- MIC [36]: 0.12 µg/mL (≈ 0.483 µM)
- MIC [37]: 0.49 µg/mL (≈ 1.97 µM)
- MIC [38]: 0.98 µg/mL (≈ 3.94 µM)
- MIC [39]: 0.98 µg/mL (≈ 3.94 µM)
- Activity [40]: Non-Toxic
- Activity [41]: Non-Toxic
- Activity [42]: Non-Toxic
